# CRFBP-R2 block = CRF-BP/CRF-R2 complex antagonism. HEK293 CRF-R2/CRF-BP, CRF-induced calcium fluorescence. inhibition, % at 11.8 µM. 350,000 tested, 0.59% active;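 active = inhibition of the ligand-induced calcium signal above about 50% at the single tested concentration, limit read from the data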
# 697 NFkB inh = lowers PMA/ionomycin-induced NF-kB signal in 697 B cells | 330,000 tested, 0.33% active | 697 B-cell NF-kB luciferase reporter, 16 h | inhibition, % at 4 µM; in the data active = inhibition above about 35%
# XBP1 UPR activ = activators of adaptive arm of unfolded protein response (XBP1); AID 463104; 330,000 tested, 0.33% active; activation, % at 20 µM; CHO-XBP1 luciferase reporter, IRE1-XBP1 UPR activation, luminescence; percent of tunicamycin response, DMSO as zero;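 active = versus positive control, 20 µM dose yields 30% or more activation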;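 also: 100% = tunicamycin at 10 µg/mL and 0% = DMSO only wells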
#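 Material: CHO-XBP1 cells stably carrying IRE1-XBP1-driven luciferase reporter | Medium: F12 with 10% serum | Compound dosing: 20 µM single concentration, DMSO 1% | Incubation: Overnight seeding at 37 °C, 6 h compound treatment at 37 °C | Detection: Steady-Glo luminescence read | Read-out basis: % activation of reporter signal versus tunicamycin and DMSO controls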
# Jurkat NFkB inh = lowers PMA/ionomycin-induced NF-kB signal in Jurkat cells. 330,000 tested, 0.53% active. inhibition, % at 4 µM. PMA/ionomycin-induced NF-kB luciferase reporter, luminescence. AID 435003; in the data active = inhibition above about 50%
# UPR CHOP act = activators of apoptotic arm of unfolded protein response (CHOP); CHO-CHOP luciferase reporter, UPR activation, luminescence; percent of tunicamycin response over DMSO baseline; activation, % at 10 µM; 330,000 tested, 0.34% active;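 active = at 10 µM dose, activation of 40% or more, normalized to positive control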;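 also: 100% = tunicamycin at 10 µg/mL and 0% = DMSO alone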
#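 Assay system: CHO cells with stable CHOP pathway luciferase reporter; Buffer or medium: F12 plus 10% serum; Times: 16-18 h cell attachment, then 6 h compound exposure, 37 °C; Signal: luciferase luminescence; Read-out basis: percent activation relative to tunicamycin control; Control set: tunicamycin high control, DMSO low control.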
# Active calls of the source: *; x = no result shown. Rows were chosen to be rich in hits. Some 1.8% of all compounds tested hit in one or more screens of this group.
SMILES,CRFBP-R2 block,697 NFkB inh,XBP1 UPR activ,Jurkat NFkB inh,UPR CHOP act
CC(=O)N1CCOc2cc(S(=O)(=O)N3CCN(c4ccccc4)CC3)c(Cl)cc21,54*,9,-1,-9,2
Cn1nc(C(=O)Nc2cccc(S(=O)(=O)N3CCCCC3)c2)c2ccccc2c1=O,-23,12,2,22,2
CC(=O)Nc1ccc(NC(=O)c2nc(S(=O)(=O)Cc3cccc(C)c3)ncc2Cl)cc1,73*,-50,-11,37,-11
CCOC(=O)C1CCCN(C(=O)COC(=O)c2cccs2)C1 (centres undefined),95*,12,3,4,2
O=C(N/N=C\c1c(O)ccc2ccccc12)c1ccc(O)cc1,-3,-8,2,6,-4
COc1ccc(C2=Nc3ccccc3C2(O)CCN2C(=O)c3ccccc3C2=O)cc1 (centres undefined),67*,x,x,x,x
CCCCCNC(=O)c1ccc2c(=O)n(CC3CCCO3)c(=S)[nH]c2c1 (centres undefined),3,24,-3,-4,0
COc1ccc(CCN=C(C)c2cc(C)c(C)cc2O)cc1OC,-5,9,-2,10,-1
CCCCn1c(SCC(=O)OCC)nc2c(sc(=S)n2-c2ccccc2OC)c1=O,22,-7,-4,-2,-1
CN1CCN(CC(=O)Nc2cc(N(C)C)nc3ccccc23)CC1,58*,-13,-4,-15,-2
CC1CCCN(C(=O)COC(=O)c2cc(-c3cccs3)nn2-c2ccccc2)C1 (centres undefined),6,-4,2,6,0
CCN(CC)CCNC(=O)C1(O)c2cc(Br)ccc2NC(=O)N1c1c(F)cccc1F (centres undefined),7,11,5,8,4
Cc1cccc(NC(=O)COC(=O)C2COc3ccccc3O2)c1C (centres undefined),12,-10,-3,8,0
COc1cc(C(=O)N(CCN(C)C)CC2CCCN(Cc3ccccc3F)C2)ccc1C (centres undefined),-2,-28,-3,-5,2
CCNC(=S)Nc1cc(OC)c(NC(=O)c2ccco2)cc1OC,73*,-24,-2,-40,-1
CC(=O)c1c(C)[nH]c(C(=O)N2CCN(C(=O)c3ccco3)CC2)c1C,6,18,-1,12,0
CN(C)CCCNC(=O)C[C@H]1C[C@H](C(=O)N2CCOCC2)[C@@]2(C)c3[nH]c4ccc(Cl)cc4c3CCN2C1=O,95*,10,3,x,1
O=C(NCC1CCCO1)c1onc(CSc2cccc3ccccc23)c1C(=O)O (centres undefined),50*,22,-3,7,1
O=C1c2ccccc2-c2nnc(-c3ccc(O)cc3)cc21,103*,-95,0,-66,-6
COc1ccc(OC(=O)c2ccc(Cl)cc2)c(C(C)=O)c1,52*,-2,-1,-17,1
CC(=O)N(C)c1ccc(N=NC2C(=O)N(C(N)=S)N=C2C)cc1 (centres undefined),51*,-195,-6,-69,0
COc1ccc(-n2c(=S)[nH]c3cc(C(=O)Nc4ccccc4OC)ccc3c2=O)cc1,x,-17,32*,14,5
C=C(C)Cn1c(=O)c2c(nc3n2CC(C)CN3Cc2ccccc2)n(C)c1=O (centres undefined),88*,-16,-3,-5,-2
Cc1ccc(Sc2ccc(CO)cc2[N+](=O)[O-])cc1,51*,9,1,-9,3
Cc1ccc(N(C(=O)Cn2nnc(-c3ccccc3)n2)C(C(=O)NC2CCCCC2)c2ccccn2)cc1C (centres undefined),56*,14,-1,11,1
SMILES,CRFBP-R2 block,697 NFkB inh,XBP1 UPR activ,Jurkat NFkB inh,UPR CHOP act
COc1ccc(-c2sc3ccccc3c2-c2ccc(OCCN3CCCCC3)cc2)cc1,62*,-1,10,6,3
O=C(O)c1cc(S(=O)(=O)Nc2ccc(OCc3ccccc3)cc2)ccc1Br,2,2,2,-4,1
Cn1cc(S(=O)(=O)Nc2ccc(Br)cc2F)c(=O)n(C)c1=O,71*,3,0,-4,1
COc1cccc(C2CC(c3cccs3)=NN2C(=O)c2ccco2)c1O (centres undefined),67*,12,-3,8,2
NC(=O)CSc1nc(N)c2c3c(sc2n1)CCCCC3,-31,-6,4,-10,2
Cc1cccn2c(=O)nc(SCC(=O)NCc3ccccc3)nc12,5,8,2,-1,1
COc1ccc(-c2nc(-c3cccc(C)c3)no2)cc1OC,-28,-86,2,-92,5
N#Cc1ccccc1OCC(=O)Nc1nnc(C2CC2)s1,2,-19,-1,-13,4
Cc1ccc(-c2nn(C)c(=O)c3ccccc23)cc1CO,69*,14,0,14,4
COc1ccc(C2=NN(C)C(=NCc3ccccc3)SC2)cc1,62*,-15,4,-10,2
CCOCCCNC(=O)Cn1nc(Cc2ccncc2)c2ccccc2c1=O,2,21,0,-6,2
O=C(CCN1CCN(c2ccccc2)CC1)NNC(=O)Cc1ccc(Br)cc1,-5,11,-4,7,0
COc1cccc(/C=C2\SC(=S)N(NS(=O)(=O)c3ccccc3)C2=O)c1OC,63*,15,2,-18,-2
COc1ccccc1N1CCN(C(=O)CSc2ccccc2)CC1,12,-43,-1,-34,4
COc1cccc(-c2ccc3ncnc(NCc4cccs4)c3c2)c1,54*,-14,-1,6,0
NC(=O)COC(=O)c1ccc(-c2ccc(O)cc2)cc1,80*,7,2,-2,1
Cc1c(C(=O)C(=O)N2c3ccccc3CC2C)c2ccccc2n1C (centres undefined),-14,11,-1,15,1
CC(Oc1ccc(Cl)cc1Cl)c1nc(-c2ccc(NC(=O)c3cccnc3)cc2)no1 (centres undefined),-1,17,0,18,4
Brc1cccc(C2CC(c3ccccc3)n3nnnc3N2)c1 (centres undefined),55*,-8,1,6,0

# Compound activity from PubChem.
